Calls of active or inactive are those of the source. No cut-off for these calls is given here.
Legend:
[1] = Volume of distribution at steady state in rat at 1 to 3 mg/kg; assay type: ADME, organism-based; design: dose 1-3 mg/kg; conditions: in vivo, read-out: Vdss
[2] = Bioavailability in rat at 1 to 3 mg/kg; assay type: ADME, organism-based; conditions: in vivo
Plasma [3] = test: Fraction unbound in human plasma by LC-UVMS; assay type: ADME, cell-free
Procedure, shortened: (§1)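 Equilibrium dialysis in plasma of the relevant species at 37 °C; free and bound drug quantified by LC-UVMS; reported as % free.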

[4] = Half life in marmosets at 1 to 3 mg/kg, po; assay type: ADME, organism-based; design: dose 1-3 mg/kg, route oral; conditions: callitrichinae sp., in vivo
Hepatocyte = test: Metabolic stability in rat hepatocytes assessed as conversion to acyl glucuronide form after 2 hrs; assay type: ADME, cell-based
[5] = Volume of distribution at steady state in dog at 1 to 3 mg/kg; assay type: ADME, organism-based, Canis lupus familiaris; design: dose 1-3 mg/kg; conditions: in vivo, read-out: Vdss
[6] = Metabolic stability in dog alamethicin-activated microsomes assessed as conversion to acyl glucuronide form after 1 hr; assay type: ADME, Canis lupus familiaris, Microsome
Rattus norvegicus [7] = test: Reduction of plasma triacylglycerol excursion in 14 hrs fasted Han-Wistar rat at 0.3 mg/kg, po treated 2 hrs before bolus corn oil administration measured 1.5 hrs post corn oil challenge by oral lipid tolerance test relative to control; assay type: functional; design: scale not given: the % may be the effect or the level left
Procedure, shortened: (§2)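 Male Han-Wistar rats (~230 g) on chow diet were fasted 14 h and given compound by oral gavage, suspended in HPMC/Tween. A corn oil bolus (5 mL/kg) followed 2 h later. After 1.5 h, blood was drawn from the abdominal vena cava and plasma TAG measured colorimetrically (GPO-PAP). Result is % reduction versus vehicle-treated controls; n = 6.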

[8] = molecular target: T1, Sterol O-acyltransferase 1 (Homo sapiens, UniProt P35610); test: Inhibition of human ACAT1 by liquid scintillography
T1 sequence (P35610 whole entry): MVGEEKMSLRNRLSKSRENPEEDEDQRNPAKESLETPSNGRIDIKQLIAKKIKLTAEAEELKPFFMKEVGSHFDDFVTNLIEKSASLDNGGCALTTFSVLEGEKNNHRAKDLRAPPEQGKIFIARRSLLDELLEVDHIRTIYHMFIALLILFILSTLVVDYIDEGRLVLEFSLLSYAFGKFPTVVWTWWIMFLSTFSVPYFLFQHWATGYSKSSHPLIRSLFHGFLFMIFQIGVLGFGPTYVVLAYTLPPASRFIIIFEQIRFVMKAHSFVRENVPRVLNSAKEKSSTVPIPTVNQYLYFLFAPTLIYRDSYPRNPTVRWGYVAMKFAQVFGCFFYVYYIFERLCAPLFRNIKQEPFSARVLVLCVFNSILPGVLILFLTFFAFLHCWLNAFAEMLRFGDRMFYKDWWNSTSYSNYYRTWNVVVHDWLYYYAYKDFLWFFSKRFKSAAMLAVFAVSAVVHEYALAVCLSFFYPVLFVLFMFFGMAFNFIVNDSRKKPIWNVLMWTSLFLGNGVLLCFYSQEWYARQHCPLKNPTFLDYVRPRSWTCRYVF

[9] = Apparent permeability from apical to basolateral side in MDCK cells at 10 uM; assay type: ADME, cell-based, Canis lupus familiaris; conditions: dog, read-out: permeability
Procedure, shortened: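 Cultured MDCK cells incubated with compound at 10 µM; apparent permeability (Papp, ×10^-6 cm/s) measured in both apical-to-basolateral and basolateral-to-apical directions.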

Rattus norvegicus [10] = test: Reduction of adipose triacylglycerol synthesis in 14 hrs fasted Han-Wistar rat assessed as decrease in ratio of [3H]palmitic acid incorporation into TAG and DAG at 1 mg/kg, po after 1.5 hrs relative to control; assay type: functional; design: scale not given: the % may be the effect or the level left
Procedure, shortened: (§3)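 Male Han-Wistar rats (~300 g) on chow diet were given compound by oral gavage, suspended in HPMC/Tween. At 1.5 h they were anaesthetised with inactin and a bolus of [3H]-palmitic acid was given via a jugular cannula. Epididymal fat was taken 20 min later, homogenised in duplicate with [14C]-oleic acid internal standard, and lipids separated by HPLC. Result is % reduction of the TAG/DAG label ratio versus vehicle; n = 10.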

[11] = Plasma clearance in dog at 1 to 3 mg/kg; assay type: ADME, organism-based, Canis lupus familiaris; design: dose 1-3 mg/kg
[12] = Half life in rat at 1 to 3 mg/kg, iv; assay type: ADME, organism-based; design: dose 1-3 mg/kg, route intravenous; conditions: in vivo
[13] = Half life in dog at 1 to 3 mg/kg, iv; assay type: ADME, organism-based, Canis lupus familiaris; design: dose 1-3 mg/kg, route intravenous; conditions: in vivo
Mus musculus = test: Inhibition of dietary-induced obesity in obese […] mouse model assessed as reduction in body weight at 20 mg/kg, po qd for 3 days relative to start weight; assay type: functional, organism-based; design: dose 20 mg/kg
Procedure, shortened: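 Female C57BL/6 mice fed high-calorie cafeteria diet for 15 weeks to about 29 g, randomized into groups of 12. Oral gavage (10 mL/kg) once daily for 3 days, 2 h before the dark phase. Body weight recorded daily before dosing and expressed as percent change from day 0, compared with vehicle-treated diet-matched controls.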

CYP3A4 = CYP3A4 (Homo sapiens, UniProt P08684); test: Inhibition of CYP3A4 at 30 uM; assay type: ADME
Sequence of CYP3A4 (P08684 whole entry): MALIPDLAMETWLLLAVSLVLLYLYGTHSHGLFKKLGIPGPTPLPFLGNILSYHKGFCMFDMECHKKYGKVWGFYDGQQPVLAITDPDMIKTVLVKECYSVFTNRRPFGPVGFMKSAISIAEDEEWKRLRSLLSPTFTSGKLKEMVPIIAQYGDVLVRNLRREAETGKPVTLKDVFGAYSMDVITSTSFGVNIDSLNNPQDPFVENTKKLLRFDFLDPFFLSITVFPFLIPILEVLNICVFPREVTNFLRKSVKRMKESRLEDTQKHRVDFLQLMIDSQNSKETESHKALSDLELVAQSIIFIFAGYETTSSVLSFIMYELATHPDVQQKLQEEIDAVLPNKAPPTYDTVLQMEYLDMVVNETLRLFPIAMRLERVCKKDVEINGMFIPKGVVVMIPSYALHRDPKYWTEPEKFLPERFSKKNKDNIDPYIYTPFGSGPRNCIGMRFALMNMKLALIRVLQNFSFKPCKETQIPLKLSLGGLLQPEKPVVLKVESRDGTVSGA

CYP2C19 = CYP2C19 (Homo sapiens, UniProt P33261); test: Inhibition of CYP2C19 at 30 uM; assay type: ADME
Sequence of CYP2C19 (P33261 whole entry): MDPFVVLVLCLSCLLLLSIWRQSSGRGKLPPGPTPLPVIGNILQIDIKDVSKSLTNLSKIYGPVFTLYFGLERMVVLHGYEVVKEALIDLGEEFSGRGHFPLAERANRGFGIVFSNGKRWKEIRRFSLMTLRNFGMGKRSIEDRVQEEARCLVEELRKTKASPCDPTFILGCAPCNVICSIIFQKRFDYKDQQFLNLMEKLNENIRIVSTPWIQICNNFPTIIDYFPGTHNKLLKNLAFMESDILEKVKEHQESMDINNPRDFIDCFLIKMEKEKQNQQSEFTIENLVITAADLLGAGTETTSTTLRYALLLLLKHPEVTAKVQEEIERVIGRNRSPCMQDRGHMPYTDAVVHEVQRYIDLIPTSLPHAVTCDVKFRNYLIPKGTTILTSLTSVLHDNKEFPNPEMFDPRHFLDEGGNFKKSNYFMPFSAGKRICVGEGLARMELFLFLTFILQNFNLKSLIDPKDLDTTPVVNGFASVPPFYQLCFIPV

[14] = molecular target: T2, Diacylglycerol O-acyltransferase 2 (Homo sapiens) (UniProt Q96PD7); test: Inhibition of human DGAT2 at 10 uM by liquid scintillography
T2 sequence (whole entry): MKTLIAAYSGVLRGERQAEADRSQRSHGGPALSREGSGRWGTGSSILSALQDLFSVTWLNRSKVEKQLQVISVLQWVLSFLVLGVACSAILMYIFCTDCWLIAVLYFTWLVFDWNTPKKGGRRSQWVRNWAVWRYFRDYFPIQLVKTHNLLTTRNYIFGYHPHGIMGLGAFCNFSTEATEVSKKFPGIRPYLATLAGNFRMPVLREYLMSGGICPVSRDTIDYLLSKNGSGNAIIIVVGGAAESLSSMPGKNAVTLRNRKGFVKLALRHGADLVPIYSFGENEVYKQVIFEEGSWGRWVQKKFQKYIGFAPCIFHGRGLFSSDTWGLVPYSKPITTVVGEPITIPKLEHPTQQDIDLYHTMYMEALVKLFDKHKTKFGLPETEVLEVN

Plasma [15] = test: Fraction unbound in dog plasma by LC-UVMS; assay type: ADME, cell-free, Canis lupus familiaris; procedure, shortened: as §1
Rattus norvegicus [16] = test: Reduction of adipose triacylglycerol synthesis in 14 hrs fasted Han-Wistar rat assessed as decrease in ratio of [3H]palmitic acid incorporation in to TAG and DAG at 3 mg/kg, po after 1.5 hrs relative to control; assay type: functional; design: scale not given: the % may be the effect or the level left; procedure, shortened: as §3
[17] = molecular target: T3, Diacylglycerol O-acyltransferase 1 (Homo sapiens, UniProt O75907); test: Inhibition of human recombinant DGAT1 expressed in Sf9 cells by liquid scintillography
T3 sequence (O75907 whole entry): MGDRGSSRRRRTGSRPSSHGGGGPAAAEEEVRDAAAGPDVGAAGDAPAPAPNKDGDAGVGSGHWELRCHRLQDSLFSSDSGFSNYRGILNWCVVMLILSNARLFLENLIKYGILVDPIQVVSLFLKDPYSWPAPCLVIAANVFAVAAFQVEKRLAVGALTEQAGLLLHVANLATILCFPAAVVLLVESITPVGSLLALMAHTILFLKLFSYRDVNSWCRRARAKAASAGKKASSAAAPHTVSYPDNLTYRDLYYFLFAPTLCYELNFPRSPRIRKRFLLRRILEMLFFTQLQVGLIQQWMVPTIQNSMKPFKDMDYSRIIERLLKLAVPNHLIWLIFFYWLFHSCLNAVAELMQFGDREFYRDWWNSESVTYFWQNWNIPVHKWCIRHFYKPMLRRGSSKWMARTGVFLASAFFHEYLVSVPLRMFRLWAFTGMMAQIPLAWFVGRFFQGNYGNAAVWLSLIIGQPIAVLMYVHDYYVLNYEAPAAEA

Rattus norvegicus [18] = test: Reduction of plasma triacylglycerol excursion in 14 hrs fasted Han-Wistar rat at 1 mg/kg, po treated 2 hrs before bolus corn oil administration measured 1.5 hrs post corn oil challenge by oral lipid tolerance test relative to control; assay type: functional; design: scale not given: the % may be the effect or the level left; procedure, shortened: as §2
[19] = Half life in dog at 1 to 3 mg/kg, po; assay type: ADME, organism-based, Canis lupus familiaris; design: dose 1-3 mg/kg, route oral; conditions: in vivo

Vd [1]: 0.7 L/kg | bioavailability [2]: 72% | Fu (Plasma [3]): 1% | half-life [4]: 9.5 h | Stability (Hepatocyte): 18% | Vd [5]: 1 L/kg | Stability [6]: 76% | IC50 [8]: 5200 nM | Papp A→B at 10 µM [9]: 18 ×10⁻⁶ cm/s | clearance [11]: 3.3 mL/min/kg | half-life [12]: 7 h | half-life [13]: 8.6 h | inhibition at 30 µM (CYP3A4): < 25% | inhibition at 30 µM (CYP2C19): < 25% | inhibition [14]: 0% | Fu (Plasma [15]): 0.6% | IC50 [17]: 15 nM | half-life [19]: 9.9 h
Compound: CC1(C)Oc2ncnc(N)c2N=C1c1ccc(C23CCC(CC(=O)O)(CC2)CC3)cc1
Activity (Rattus norvegicus [7]): 57% | Activity (Rattus norvegicus [10]): 37% | Activity (Mus musculus): Active | Activity (Rattus norvegicus [16]): 57% | Activity (Rattus norvegicus [18]): 72%

From ChEMBL document CHEMBL1152806, “Discovery of a potent, selective, and orally efficacious pyrimidinooxazinyl bicyclooctaneacetic acid diacylglycerol acyltransferase-1 inhibitor” (J Med Chem, 2009)
